High-throughput results (PubChem)
Platelet DG rel: inhibitors of platelet dense granule secretion, primary screen, cell-based, MLPCN, human platelets; human platelet-rich plasma, SFLLRN dense granule ATP release, luminescence; inhibition, %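 (compounds screened at 7.5 µM in platelet-rich plasma)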; hit rate 0.22% among 300,000;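 active means mean replicate score, as percent of positive control, at or above 50; inconclusive means mean below 50 but at least one replicate at or above 50; inactive means mean and every replicate below 50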
TRPC6 inh: mouse TRPC6 channel inhibitors, primary screen, cell-based, HEK293, membrane potential dye; B-score at 10 µM; ACh-evoked depolarization; stronger effect = lower value; AID 2553, 2010; Short transient receptor potential channel 6 (Mus musculus), Q61143; hit rate 1.1% among 310,000;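 active means B-score under library mean minus 3 SD, initial fluorescence not abnormally high, positive integrated signal ratio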;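 further: B-score derived from integrated fluorescence ratio over the kinetic read; more negative B-score means stronger inhibition of depolarization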
TRPC4 potent: positive allosteric modulators of TRPC4, primary screen, cell-based, mouse TRPC4beta, HEK293 mu-opioid, Fluo-4 calcium; B-score at 10 µM; DAMGO EC20, Fluo-4 Ca2+ flux; stronger effect = higher value; hit rate 0.42% among 310,000; AID 2227, 2009;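 active means B-score of calcium response area above 5 SD of library B-scores, with initial fluorescence ratio within 5 SD of library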;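 further: B-score of integrated fluorescence ratio over time as area under calcium response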
TRPC6 activator: mouse TRPC6 channel activators, primary screen, cell-based, HEK293, membrane potential dye. HEK293-TRPC6 membrane potential dye fluorescence; stronger effect = higher value. B-score at 10 µM. hit rate 0.13% among 310,000. AID 2550, 2010;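 active means B-score of the integrated fluorescence ratio above library mean plus 3 SD, and starting fluorescence ratio within library mean plus 5 SD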;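 further: higher score means more depolarization so channel activation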
TRPC4 block: inhibitors of mouse TRPC4 channel, primary screen, Fluo4 calcium, HEK293 TRPC4beta/mu-opioid cells | Short transient receptor potential channel 4 (Mus musculus), Q9QUQ5 | DAMGO-evoked Fluo4 calcium flux; stronger effect = lower value | B-score at 10 µM | hit rate 0.39% among 300,000;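 active means B-score over 3 SD under the library average, no early fluorescence shift, positive overall ratio signal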
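Assay system: Stable TRPC4beta/mu-opioid receptor HEK293 cells | Reagent: DAMGO in two steps, submaximal then maximal | Compound dosing: Single concentration per test compound | Signal: Fluo4 Ca2+ flux fluorescence | Evaluation: Per-well B score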
TRPC4 agonist: activators of mouse TRPC4 channel, primary screen, Fluo4 calcium, HEK293 TRPC4beta/mu-opioid cells | Short transient receptor potential channel 4 (Mus musculus), Q9QUQ5 | Fluo4 calcium fluorescence; stronger effect = higher value | B-score at 10 µM | hit rate 0.49% among 310,000 | AID 2237, 2010;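 active means B-score above 5 SD of library B-scores, and initial fluorescence ratio not above library mean plus 5 SD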;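 further: positive B-score marks a calcium rise read as TRPC4 activation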
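Incubation: 45 min room-temperature Fluo4 loading, 110 s read / System: HEK293 cells stably co-expressing mouse TRPC4beta and mu-opioid receptor / Signal: Fluo4 fluorescence, kinetic / Control set: buffer (low) and maximal DAMGO (high) / Measure: integrated baseline-normalised fluorescence ratio, converted to per-well B score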
* marks the source's active call; other numbers are inactive results; i = inactive; ? = inconclusive. Hits are enriched below; roughly 2.5% of the tested compounds scored in any of these assays.

SMILES	Platelet DG rel	TRPC6 inh	TRPC4 potent	TRPC6 activator	TRPC4 block	TRPC4 agonist
Cc1ccsc1C(=O)Nc1nc2ccccc2[nH]1	100*	i	i	i	i	i
CCCCOc1ccc(-c2cc(C(=O)NNC(=S)NCC)c3ccccc3n2)cc1	77*	i	i	i	i	i
Cc1cnc(C)c(N2CCN(Cc3nc(-c4ccccc4)no3)CC2)n1	50*	i	i	i	i	i
O=C(Cc1ccccc1)Nc1ccccc1C(=O)N1CCN(c2ccccc2)CC1	-1	i	i	i	i	i
CCCOc1ccc(-c2nc(SCc3ccccc3)[nH]c(=O)c2C#N)cc1OC	-2	i	i	i	-7*	i
O=C(c1ccc2c3c(cccc13)CC2)C1CCCN(Cc2ccncc2)C1 (configuration not stated)	-9	i	i	i	i	44*
COc1ccc(CCNC(=O)C2CCN(C(=O)c3ccc(C(C)(C)C)cc3)CC2)cc1	16	i	17*	i	i	i
Cc1nc(N/C(N)=N/S(=O)(=O)c2ccc([N+](=O)[O-])cc2)nc2ccccc12	1	i	i	i	i	i
COc1ccc(C(CNC(=O)c2ccc3c(c2)OCCO3)N(C)C)cc1 (configuration not stated)	10	i	i	i	i	164*
CS(=O)(=O)N1CCN(c2ccccc2NC(=O)CSc2ccc(Cl)cc2)CC1	-2	i	10*	i	i	i
CCOC(=O)N1CCN(S(=O)(=O)c2ccc(C(=O)NNc3nc4c(C)cc(C)cc4s3)cc2)CC1	-9	i	10*	i	i	i
O=C(Nc1ccccc1)C1=C[C@H](c2ccccc2)C[C@H](OCc2ccc(CO)cc2)O1	1	i	12*	i	i	i
COC(=O)c1ccc(N2CCOCC2)c(NC(=O)c2cccs2)c1	2	i	i	i	i	i
O=C(O)CCN1C(=O)c2ccc(NC(=O)CCc3ccccc3)cc2C1=O	-4	i	i	i	i	i
Clc1ccc(/C=C/c2nc3ccccc3[nH]2)cc1	78*	i	i	i	i	i
CCOC(=O)c1c(-c2ccccc2)csc1NC(=O)/C(C#N)=C/c1ccc(OC)c(OC)c1	-3	i	i	i	i	i
Cc1ccc2[nH]c3c(N4CCc5ccccc5C4)ncnc3c2c1	0	i	i	i	i	76*
CC(=O)c1cccc(-n2nnnc2SCC(=O)N2CCCC2)c1	50*	i	i	i	i	i
Nc1ccc(-c2cc3ccccc3oc2=O)cc1	1	i	i	i	i	i
O=C(CCN1C(=O)/C(=C/c2ccc(F)cc2)SC1=S)N[C@@H](CO)Cc1ccccc1	3	i	i	i	i	i
O=C1C=C(O)CC(c2ccc(Cl)c(Cl)c2)C1 (configuration not stated)	-1	i	11*	i	i	i
COc1cc(CN2CCC(CO)(CCOc3ccccc3)CC2)cc(OC)c1	4	i	i	i	-5*	i
CCOC(=O)C1(CCOc2ccccc2)CCN(Cc2cccc3c2OCO3)CC1	0	i	i	i	-7*	i
CCC(CC)NC(=O)c1nn(Cc2ccccc2)c(=O)c2ccccc12	-32	i	i	i	i	i
Cc1ccc(C)c(-n2cc(CN3CCCN(C=O)CC3)c(-c3ccccc3)n2)c1	10	i	i	i	i	72*
SMILES	Platelet DG rel	TRPC6 inh	TRPC4 potent	TRPC6 activator	TRPC4 block	TRPC4 agonist
CCCCC(=O)NC(=S)NNC(=O)c1ccc(Cl)cc1Cl	4	i	i	i	i	165*
COc1ccc(-n2c(O)c(/C=N/NS(=O)(=O)c3ccc(C)c([N+](=O)[O-])c3)c3ccccc3c2=O)cc1OC	0	i	i	i	i	56*
COc1cc(C(=O)N/N=C/c2ccccn2)cc(OC)c1OC	4	i	i	i	i	i
Cc1ccc(/C=C(\C#N)C(=O)Nc2cccc(C)n2)cc1	2	i	i	i	i	i
C/C(=N\OCC(=O)OCC(=O)NCc1ccccc1)c1ccc2c(c1)OCO2	6	i	i	i	i	i
CCOC(=O)C1(CCOc2ccccc2)CCN(Cc2ccc(NC(C)=O)cc2)CC1	-5	i	i	i	i	83*
Oc1cccc(/C=N/Nc2nn3cnnc3c3ccccc23)c1	57*	i	i	i	i	i
Cc1ccc(-c2c[n+](Cc3ccc(Cl)cc3)c3n2CCC3)cc1	-13	i	i	i	i	i
NC(=O)c1nc(-c2ccco2)nc2c1[nH]c(=O)n2-c1ccc(Cl)c(Cl)c1	3	i	i	i	i	i
CN1CCN(CC(=O)Nc2c(C(=O)c3ccccc3)oc3ccccc23)CC1	3	i	i	i	i	i
CCCN(CCC)CCCNC(=O)C1CCN(S(=O)(=O)c2cccc3nsnc23)CC1	-1	i	i	i	i	134*
CCCCSc1ccc2nc(-c3ccc(C#N)cc3)cn2c1	-2	i	i	i	i	i
O=C1c2ccccc2C(=O)N1CCc1csc(-c2cccc(F)c2)n1	0	i	i	i	i	i
CC1(c2ccc(OC(F)F)cc2)NC(=O)N(CC(=O)Nc2ccc3c(c2)OCO3)C1=O (configuration not stated)	4	i	12*	i	i	89*
O=C(COC(=O)c1ccccn1)Nc1nc(-c2ccccc2)cs1	-6	i	i	i	-6*	i
CCCC(=O)Nc1ccc(-c2csc(N/N=C\c3ccncc3)n2)cc1	1	i	i	i	i	i
Cc1ccc(C(=O)NCc2ccccn2)cc1Cl	9	i	10*	i	i	i
